Common to all, as to type: functional
The species named for test [1] is Mus musculus. As to the kind of experiment: Lowest effective dose in a mouse head injury model was reported. An outline of the steps: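 Unanesthetized male CF-1 mice, 16–22 g; concussive head injury by weight drop (900 g cm for 16–20 g mice, 950 g cm for 20–22 g). Vehicle or compound given blindly as iv bolus 3–5 min post-injury; vehicle 0.05 N HCl or 0.5% Tween 80. Four groups of 20 per trial (vehicle plus three doses). Grip test on suspended taut string at 1 h; group score as mean time on string.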

Test [2] is filed under the species Rattus norvegicus. The test can be described thus: Ability to inhibit iron-dependent lipid peroxidation in rat brain homogenate using MDA (malondialdehyde) formation assay at 300 uM.
Test [3] is filed under the species Rattus norvegicus. As to the kind of experiment: Ability to inhibit iron-dependent lipid peroxidation in rat brain homogenate using MDA (malondialdehyde) formation assay. An outline of the steps:
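Incubations at 37 °C contain 20% ethanol and compound up to 300 μM, and are started with 200 μM Fe2+. They are stopped after 20 min with ice-cold 12.5% TCA in 0.8 N HCl. Readout is TBAR formation, reported as IC50 or % inhibition at 300 μM.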

In test [4] the test system is Mus musculus. The test can be described thus: Percent increase in KCN lethality (cytotoxic hypoxia) model against male CF-1 mice at a dose 30 mg/kg administered intravenously. To be noted: route intravenous.
Test [5] has as its system Mus musculus. The test can be described thus: Percent increase in KCN lethality (cytotoxic hypoxia) model against male CF-1 mice at a dose 100 mg/kg administered intravenously. The conditions noted are these: route intravenous.
The test system of test [6] is Mus musculus. The test can be described thus: Evaluated in a potassium cyanide lethality (cytotoxic hypoxia) model against male CF-1 mice at 100 mg/kg administered intravenously. The conditions noted are these: route intravenous.
Test [7] has as its system Mus musculus. As to the kind of experiment: Evaluated in a potassium cyanide lethality (cytotoxic hypoxia) model against male CF-1 mice at a dose 30 mg/kg administered intravenously. The conditions noted are these: route intravenous.

Molecules are shown by their SMILES.

In the test listed under Mus musculus [1], `C[C@@H]1CC2C3CCC4=CC(=O)C=C[C@]4(C)C3=CC[C@]2(C)[C@H]1C(=O)CN1CCN(c2ccccn2)CC1` (some centres undefined) displayed a Lowest effective dose of 10 mg/kg. Further, the inhibition in the test listed under Rattus norvegicus [2] is 4%.
In the case of `COc1ccccc1N1CCN(CC(=O)[C@@]2(O)CCC3C4CCC5=CC(=O)CC[C@]5(C)C4=CC[C@@]32C)CC1` (some centres undefined), the inhibition in the test listed under Rattus norvegicus [2] was found to be 37%.
Consider `C[C@]12CCC(=O)C=C1CCC1C2=CC[C@@]2(C)C1CC[C@]2(O)C(=O)CN1CCN(c2ccccn2)CC1` (some centres undefined), for which, in the test listed under Mus musculus [1], the Lowest effective dose is 10 mg/kg. For the same molecule, in the test filed under Rattus norvegicus [2], the inhibition worked out at 23%.
As to `COc1cccc(N2CCN(CC(=O)[C@@]3(O)CCC4C5CCC6=CC(=O)CC[C@]6(C)C5=CC[C@@]43C)CC2)n1` (some centres undefined), the half-inhibitory concentration (IC50) in the test filed under Rattus norvegicus [3] was 101 µM.
`CCN(CC)c1ccc(N2CCN(CC(=O)[C@H]3[C@H](C)CC4C5CCC6=CC(=O)C=C[C@]6(C)C5=CC[C@@]43C)CC2)nc1N(CC)CC.O=C(O)/C=C/C(=O)O` (some centres undefined) returned a Lowest effective dose in the test filed under Mus musculus [1] of 0.003 mg/kg. In the test filed under Rattus norvegicus [3], this molecule came in with an IC50 of 3 µM. Further, the “Increase in LD50” value in the test on Mus musculus [4] is on record as 15%; in the test on Mus musculus [5], 46%.
Molecule `C[C@]12CCC(=O)C=C1CCC1C2=CC[C@@]2(C)C1CC[C@]2(O)C(=O)CN1CCN(c2cccc(N3CCCC3)n2)CC1` (some centres undefined) showed an IC50 in the test filed under Rattus norvegicus [3] of 57 µM.
`C[C@]12CC(=O)[C@H]3[C@@H](CCC4=CC(=O)CC[C@@]43C)[C@@H]1CC[C@@H]2C(=O)CN1CCN(c2ccccn2)CC1` registered an inhibition in the test listed under Rattus norvegicus [2] of 14%.
On the same count and under the same terms, with `C[C@]12CCC(=O)C=C1CCC1C2[C@H](O)C[C@@]2(C)C1CC[C@]2(O)C(=O)CN1CCN(c2ccccn2)CC1` (some centres undefined) the figure was 20%; with `C[C@]12CCC(=O)C=C1CCC1C2=CC[C@@]2(C)C1CC[C@]2(O)C(=O)CN1CCNCC1` (some centres undefined), 15%; with `C[C@]12CCC(=O)C=C1CC[C@@H]1[C@@H]2CC[C@@]2(C)[C@H]1CC[C@]2(O)C(=O)CN1CCN(c2ccccn2)CC1`, 26%.
The same measure, in the same setting: for `C[C@]12CCC(=O)C=C1CCC1C2=CC[C@@]2(C)C1CC[C@]2(O)C(=O)CN1CCN(CCO)CC1` (some centres undefined) the value was 0%.
Turning to `CCNc1cccnc1N1CCN(CC(=O)[C@H]2[C@H](C)CC3C4CCC5=CC(=O)C=C[C@]5(C)C4=CC[C@@]32C)CC1.O=C(O)/C=C/C(=O)O` (some centres undefined), the Lowest effective dose in the test listed under Mus musculus [1] was 0.03 mg/kg. In the test filed under Rattus norvegicus [3], this molecule gave a 50% inhibitory concentration (IC50) of 15 µM.
With `C[C@]12C=CC(=O)C=C1CCC1C2[C@H](O)C[C@@]2(C)C1CC[C@]2(O)C(=O)CN1CCN(c2ccccn2)CC1` (some centres undefined), the inhibition in the test listed under Rattus norvegicus [2] is 0%.
Molecule `C[C@]12CCC(=O)C=C1CCC1C2C(=O)C[C@@]2(C)C1CC[C@]2(O)C(=O)CN1CCN(c2ccccn2)CC1` (some centres undefined) showed an inhibition in the test filed under Rattus norvegicus [2] of 3%.
Same read-out and setting: with `C[C@@H]1C[C@H]2[C@@H]3CCC4CC(=O)CC[C@]4(C)C3=CC[C@]2(C)[C@@]1(O)C(=O)CN1CCN(c2ccccn2)CC1` (some centres undefined) the figure was 31%.
`C[C@]12CCC(=O)C=C1CCC1C2=CC[C@@]2(C)C1CC[C@]2(O)C(=O)CN1CCN(c2cc(N3CCCC3)nc(N3CCCC3)n2)CC1.O=C(O)/C=C/C(=O)O` (some centres undefined) had a Lowest effective dose in the test listed under Mus musculus [1] of 1 mg/kg. In the test filed under Rattus norvegicus [2], this molecule gave an inhibition of 25%. The results for the “Increase in LD50” value in the test with Mus musculus [6] and with Mus musculus [7] were 33% and 0%, respectively.
For `CC(=O)N(O)CCCCCNC(=O)CCC(=O)N(O)CCCCCNC(=O)CCC(=O)N(O)CCCCCN` [DEFEROXAMINE], the half-maximal inhibitory concentration (IC50) in the test listed under Rattus norvegicus [3] turned out to be 112 µM.
In the case of `C[C@H]1CC2C([C@@H](O)C[C@@]3(C)C2CC[C@]3(O)C(=O)CN2CCN(c3ccccn3)CC2)[C@@]2(C)C=CC(=O)C=C12` (some centres undefined), in the test listed under Rattus norvegicus [2], the inhibition was 0%.
On the same count and under the same terms, for `C[C@]12CCC(=O)C=C1CCC1C2=CC[C@@]2(C)C1CC[C@]2(O)C(=O)CN1CCN(Cc2ncccc2O)CC1` (some centres undefined) the value was 5%.
Consider `C[C@@H]1C[C@H]2[C@@H]3CCC4=CC(=O)C=C[C@]4(C)C3=CC[C@]2(C)[C@H]1C(=O)CN1CCN(c2cc(N3CCCC3)nc(N3CCCC3)n2)CC1` [TIRILAZAD], for which the Lowest effective dose in the test listed under Mus musculus [1] came to 0.003 mg/kg. In the test filed under Rattus norvegicus [3], this molecule came in with an IC50 of 18 µM. Also, the “Increase in LD50” value is recorded as 14% in the test on Mus musculus [4] and 20% in the test with Mus musculus [5].
Regarding `C[C@H]1C[C@@H]2[C@H]([C@@H](O)C[C@@]3(C)[C@H]2CC[C@]3(O)C(=O)COC(=O)CCC(=O)[O-])[C@@]2(C)C=CC(=O)C=C12.[Na+]` [METHYLPREDNISOLONE SODIUM SUCCINATE], the Lowest effective dose in the test listed under Mus musculus [1] was determined as 15 mg/kg. The inhibition in the test listed under Rattus norvegicus [2] is 0%. In addition, the “Increase in LD50” value worked out at 0% in the test with Mus musculus [4] and 20% in the test on Mus musculus [5].
`Cc1c(C)c2c(c(C)c1O)CC[C@@](C)(CCC[C@H](C)CCC[C@H](C)CCCC(C)C)O2` [ALPHA-TOCOPHEROL]: the IC50 in the test filed under Rattus norvegicus [3] is 30 µM.
As to `C[C@]12CCC(O)CC1CC[C@@H]1[C@@H]2C(=O)C[C@@]2(C)[C@H]1CC[C@]2(O)C(=O)CN1CCN(c2ccccn2)CC1` (some centres undefined), in the test listed under Rattus norvegicus [2], the inhibition stood at 3%.
On the same count and under the same terms, with `C[C@]12CC[C@H]3[C@@H](CCC4=CC(=O)CC[C@@]43C)[C@@H]1CC[C@@H]2C(=O)CN1CCN(c2ccccn2)CC1` the figure was 9%.

The inhibition is how much of the control response was suppressed. Low values mean a response near the control, high ones a response far below the control. In general, IC50 refers to the concentration that inhibits the measured activity by half. Lower therefore signals higher potency.

(Values after ChEMBL document CHEMBL1124738, “Novel 21-aminosteroids that inhibit iron-dependent lipid peroxidation and protect against central nervous system trauma” (J Med Chem, 1990).)
